Source: ChEMBL document CHEMBL1127489, “Synthesis of novel N-phosphonoalkyl dipeptide inhibitors of human collagenase” (J Med Chem, 1994)

These compounds were tested against T1, Interstitial collagenase (Homo sapiens, UniProt P03956) (assay: Inhibition of degradation of radiolabeled rat skin type I collagen by semipurified human lung fibroblast collagenase).
T1 sequence (P03956 whole entry): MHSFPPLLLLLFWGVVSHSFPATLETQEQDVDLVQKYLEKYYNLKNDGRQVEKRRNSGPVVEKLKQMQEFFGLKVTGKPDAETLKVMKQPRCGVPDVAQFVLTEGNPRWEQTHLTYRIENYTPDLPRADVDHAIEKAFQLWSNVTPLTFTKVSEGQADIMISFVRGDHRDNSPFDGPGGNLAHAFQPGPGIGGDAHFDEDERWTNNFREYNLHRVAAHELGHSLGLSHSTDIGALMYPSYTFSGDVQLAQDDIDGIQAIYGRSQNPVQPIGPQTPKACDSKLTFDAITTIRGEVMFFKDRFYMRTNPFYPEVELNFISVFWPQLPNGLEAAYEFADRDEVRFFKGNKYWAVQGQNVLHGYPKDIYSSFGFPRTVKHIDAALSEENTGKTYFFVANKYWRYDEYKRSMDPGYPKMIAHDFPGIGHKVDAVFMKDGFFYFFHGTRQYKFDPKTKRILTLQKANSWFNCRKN
Summary of the method: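 Collagenase from WI-38 human lung fibroblast culture supernatants, trypsin-activated and semipurified. Substrate was 3H- or 14C-acetylated rat skin type I collagen, 100 μg/tube, added at 4 °C. Enzyme amount set to degrade 70% of collagen. Compounds were dissolved in MeOH by sonication and serially diluted. Incubation ran 1000 min at 37 °C, then centrifugation at 4 °C. Supernatant soluble peptides were scintillation counted.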

Row | SMILES | IC50 [nM]
1 | CC[C@H](N[C@@H](CC(C)C)C(=O)N[C@@H](CCCCN)C(=O)NC)P(=O)(O)O | 4320
2 | CNC(=O)[C@H](Cc1ccc(OC)cc1)NC(=O)C(CC(C)C)NC(C)P(C)(=O)O (stereo not given in full) | > 100000
3 | CCCCC(NC(CC(C)C)C(=O)N[C@@H](Cc1ccc(OC)cc1)C(=O)NC)P(=O)(O)O (stereo not given in full) | 41200
4 | CNC(=O)[C@H](Cc1ccc(OC)cc1)NC(=O)C(CC(C)C)NC(CC(C)C)P(=O)(O)O (stereo not given in full) | 2900
5 | CNC(=O)[C@H](Cc1ccc(OC)cc1)NC(=O)[C@H](CC(C)C)N[C@H](C)C(=O)O | > 10000
6 | CNC(=O)[C@H](Cc1ccccc1)NC(=O)[C@H](CC(C)C)N[C@@H](CC(C)C)P(=O)(O)O | 1560
7 | CNC(=O)[C@H](Cc1ccc(OC)cc1)NC(=O)C(CC(C)C)NC(C(C)C)P(=O)(O)O (stereo not given in full) | 2900
8 | CNC(=O)CP(=O)(O)C[C@@H](CC(C)C)C(=O)N[C@@H](Cc1ccc(OC)cc1)C(=O)NC | 37000
9 | CC[C@H](N[C@H](CC(C)C)C(=O)N[C@@H](Cc1ccc(OC)cc1)C(=O)NC)P(=O)(O)O | 15600
10 | CC[C@H](N[C@H](CC(C)C)C(=O)N[C@@H](Cc1ccccc1)C(=O)NC)P(=O)(O)O | > 10000
11 | CC[C@@H](N[C@H](CC(C)C)C(=O)N[C@@H](Cc1ccc(OC)cc1)C(=O)NC)P(=O)(O)O | 39300
12 | CC[C@@H](N[C@H](CC(C)C)C(=O)N[C@@H](Cc1ccccc1)C(=O)NC)P(=O)(O)O | > 10000
13 | CCC(NC(CC(C)C)C(=O)N[C@@H](Cc1ccc(OC)cc1)C(=O)NC)[PH](=O)O (stereo not given in full) | > 100000
14 | CCCC(NC(CC(C)C)C(=O)N[C@@H](Cc1ccc(OC)cc1)C(=O)NC)P(=O)(O)O (stereo not given in full) | 15700
15 | CNC(=O)[C@H](Cc1ccccc1)NC(=O)[C@H](CC(C)C)N[C@H](CCc1ccccc1)P(=O)(O)O | 1820

These reach a lower IC50. Values come first.

Row | IC50 [nM] | SMILES
16 | 260 | CNC(=O)[C@H](Cc1ccc(OC)cc1)NC(=O)[C@H](CC(C)C)N[C@H](C)P(=O)(O)O
17 | 740 | CC[C@@H](N[C@@H](CC(C)C)C(=O)N[C@@H](CCCCN)C(=O)NC)P(=O)(O)O
18 | 240 | CC[C@@H](N[C@@H](CC(C)C)C(=O)N[C@@H](Cc1ccccc1)C(=O)NC)P(=O)(O)O
19 | 290 | CC[C@H](N[C@@H](CC(C)C)C(=O)N[C@@H](CCCNC(=N)N)C(=O)NC)P(=O)(O)O
20 | 520 | CNC(=O)[C@H](Cc1ccc(OC)cc1)NC(=O)[C@H](CC(C)C)N[C@@H](C)P(=O)(O)O
21 | 760 | CC[C@H](N[C@@H](CC(C)C)C(=O)N[C@@H](Cn1cccn1)C(=O)NC)P(=O)(O)O
22 | 300 | CC[C@@H](N[C@@H](CC(C)C)C(=O)N[C@@H](Cc1ccc(OC)cc1)C(=O)NC)P(=O)(O)O
23 | 150 | CC[C@H](N[C@@H](CC(C)C)C(=O)N[C@@H](Cc1nc2ccccc2[nH]1)C(=O)NC)P(=O)(O)O
24 | 470 | CC[C@H](N[C@@H](CC(C)C)C(=O)N[C@@H](Cc1ccc(OC)cc1)C(=O)NC)P(=O)(O)O
25 | 400 | CNC(=O)[C@H](Cc1ccccc1)NC(=O)[C@H](CC(C)C)N[C@@H](CCc1ccccc1)P(=O)(O)O
26 | 350 | CNC(=O)[C@H](Cc1ccc(OC)cc1)NC(=O)[C@H](CC(C)C)N[C@@H](CCNC(=O)OCc1ccccc1)C(=O)O
27 | 1360 | CC[C@H](N[C@@H](CC(C)C)C(=O)N[C@@H](CC(=O)NCCN1CCCC1)C(=O)NC)P(=O)(O)O
28 | 490 | CC[C@H](N[C@@H](CC(C)C)C(=O)N[C@@H](CCCN(C)C)C(=O)NC)P(=O)(O)O
29 | 230 | CC[C@H](N[C@@H](CC(C)C)C(=O)N[C@@H](Cc1ccccc1)C(=O)NC)P(=O)(O)O
30 | 50 | CC[C@H](N[C@@H](CC(C)C)C(=O)N[C@@H](Cc1c[nH]c2ccccc12)C(=O)NC)P(=O)(O)O
